Experimental data published in the RNAGym collection of RNA variant scans (doi:10.1126/science.aae0568).
Fewer inactive variants are shown than the library holds.

B1: tRNA (parent)
chain: GUUCCGUUGGCGUAAUGGUAACGCGUCUCCCUCCUAAGGAGAAGACUGCGGGUUCGAGUCCCGUACGGAACG

Variants of: B1
Test: yeast fitness relative to wild type (ratio to wild type); higher = fitter; tRNA-Arg(CCU), competitive growth, 37 C, YPD
In short: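 The tRNA-Arg(CCU) gene variants were made by chemical synthesis with a 3% per-site mutation rate at 69 sites and inserted at the native genomic locus of Saccharomyces cerevisiae. After pooling, the strains were competed in YPD at 37°C for 24 hours in six parallel replicates. Gene amplicons from the start population and each end population were read by 100-nucleotide paired-end sequencing, and Darwinian fitness relative to wild type was taken from genotype frequency changes. Genotypes needed ≥ 100 starting reads, and estimates < 0.5 were set to 0.5.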

Going from G25C C29G U32G A43U G50A to A37U G48C, the yeast fitness rises from ≤ 0.5 to 0.674.

Going from U13A A36G to A21U C34A, the yeast fitness falls from 1.02 to 0.573.

Going from G38A A40U A65G to U2A G9C U13A A15G C33A A37U G50C C61U, the yeast fitness rises from ≤ 0.5 to 0.58.

Compared with U7G C30U G38A C60U, U8C A15C G41A G52C is lower in yeast fitness: 0.582 for the first, ≤ 0.5 for the second.

Compared with C31G A43U C46G C62U, A20C C29U C66U is higher in yeast fitness: ≤ 0.5 for the first, 0.603 for the second.

Going from U53A G67U to A37G A43G, the yeast fitness rises from 0.657 to 0.734.

Compared with U2G C27G, G6C U7C G48A is higher in yeast fitness: 0.546 for the first, 0.614 for the second.

First: A20G C49U A69C
Second: A14G G25A C30A A70C
The yeast fitness of the first is higher: 0.786 for the first, ≤ 0.5 for the second.

U26G C30U U32G G52C and U28C A40G G52C cannot be ordered by yeast fitness: ≤ 0.5 for the first, ≤ 0.5 for the second.

First: G9A C22A C55U
Second: G44A A65C
The yeast fitness of the first is lower: 0.626 for the first, 1.05 for the second.

Going from U2C C29U C66G G68A to C11U A43U, the yeast fitness rises from ≤ 0.5 to 0.907.

Going from A14C A57U C61U to C4G C29A A57C, the yeast fitness rises from ≤ 0.5 to 0.717.

Compared with C22A U47A G63C, U16C G48C is higher in yeast fitness: ≤ 0.5 for the first, 0.894 for the second.

G23A C30U G39A C60G and C11G U16C C24U U28C cannot be ordered by yeast fitness: ≤ 0.5 for the first, ≤ 0.5 for the second.

U8G G9C G68A and G25C U28C C62U A70C cannot be ordered by yeast fitness: ≤ 0.5 for the first, ≤ 0.5 for the second.

First: A21U A43C C62U A65U
Second: C4A C5G U19A C46U A69U
The yeast fitness of the first is lower: ≤ 0.5 for the first, 0.574 for the second.

Compared with C33G A45U C46U G56C, A37G A57G is higher in yeast fitness: ≤ 0.5 for the first, 0.87 for the second.

First: U2A U28C G39A G68A
Second: C11U C31G U64G A69G
The yeast fitness of the first is lower: ≤ 0.5 for the first, 0.842 for the second.

A21C A45C C49U C55G G56C and A14U A20C U59A C66A cannot be ordered by yeast fitness: ≤ 0.5 for the first, ≤ 0.5 for the second.

First: U8C C22U C30U C33U A45C
Second: G44A C61G
The yeast fitness of the first is lower: ≤ 0.5 for the first, 0.597 for the second.

First: C33G A42C C49G G58C C62G
Second: C22U A43C A70C
The yeast fitness of the first is lower: 0.513 for the first, 0.643 for the second.

C5U C24U A36G C46A U47C C55A and C4G U8C G25A A42U cannot be ordered by yeast fitness: ≤ 0.5 for the first, ≤ 0.5 for the second.

Going from G12C A20C to G9A C27G C31U C49G G58C, the yeast fitness falls from 0.699 to ≤ 0.5.

Compared with G12A A20C C24G U54A C60G C66U, A15G C34G is higher in yeast fitness: ≤ 0.5 for the first, 0.636 for the second.

First: G10U A40G G58A G68C
Second: C31G C33U
The yeast fitness of the first is lower: 0.631 for the first, 0.673 for the second.

Going from C5A U32C A36C G51A to A14G C31U C33U A45C G48A, the yeast fitness rises from 0.59 to 0.626.

A14U C30A G38A C55A A65C and C24U A37G A45U A69C cannot be ordered by yeast fitness: ≤ 0.5 for the first, ≤ 0.5 for the second.

Compared with C46G G67A, U3C U19G C61U is lower in yeast fitness: 0.912 for the first, ≤ 0.5 for the second.

First: U2C G9C A69C
Second: C24U C66A
The yeast fitness of the first is lower: 0.524 for the first, 0.618 for the second.

C5G A15U G50A A69U and C30U C61U G63A A65G cannot be ordered by yeast fitness: ≤ 0.5 for the first, ≤ 0.5 for the second.

A20G U53C C55A and C11G U16A U28C C29U G39A U59G G67U cannot be ordered by yeast fitness: ≤ 0.5 for the first, ≤ 0.5 for the second.

Going from C24U A45C C49G A69C to C11G C24G C62U, the yeast fitness rises from ≤ 0.5 to 0.528.

G6A C55U G58A G67A and U19C U26C G41C A43U A57G cannot be ordered by yeast fitness: ≤ 0.5 for the first, ≤ 0.5 for the second.

First: A14C C33U
Second: C22A G48C G51A C55A C66A
The yeast fitness of the first is higher: 0.64 for the first, ≤ 0.5 for the second.

Compared with A15U G51C, U28C A42G C55U A70U is lower in yeast fitness: 0.555 for the first, ≤ 0.5 for the second.

G6A C29G A69C and G10C A45G C61A A70G cannot be ordered by yeast fitness: ≤ 0.5 for the first, ≤ 0.5 for the second.

U13C A36C U47C G67U and G6C C33G A36C C49A C60G A65G A70U cannot be ordered by yeast fitness: ≤ 0.5 for the first, ≤ 0.5 for the second.

First: C11U A14G A37C
Second: G48C G67U
The yeast fitness of the first is lower: 0.737 for the first, 0.811 for the second.

Compared with C5G C31U U32C, U13G A37C is lower in yeast fitness: 0.659 for the first, 0.65 for the second.

First: A15C C27A G58A A70U
Second: C30G U35A C62U
The yeast fitness of the first is higher: 0.525 for the first, ≤ 0.5 for the second.

First: U32C G58A C62U A69C
Second: G25A A40C C46U
The yeast fitness of the first is lower: 0.716 for the first, 0.978 for the second.

First: A15G A21U G63A
Second: C11U G48A G51C C61A A65C
The yeast fitness of the first is higher: 0.627 for the first, ≤ 0.5 for the second.

C27U U53A G67A and C22G G38A U47C cannot be ordered by yeast fitness: ≤ 0.5 for the first, ≤ 0.5 for the second.

First: A21C C27G G39C
Second: U13G A40U C62A
The yeast fitness of the first is lower: ≤ 0.5 for the first, 0.52 for the second.

First: A43G A45G C55U
Second: C11A C34A G52C
The yeast fitness of the first is lower: ≤ 0.5 for the first, 0.541 for the second.

Going from A36G U47A G67C to U19A C24A C31G C62U G68C, the yeast fitness rises from ≤ 0.5 to 0.535.

Compared with U26G A42G A43C C46G, G12A U19A C31G C34U A57G is lower in yeast fitness: 0.677 for the first, ≤ 0.5 for the second.

Compared with C5U A42U, U8A A14U A42G is lower in yeast fitness: 0.838 for the first, ≤ 0.5 for the second.

First: C11G C31A
Second: C24G U54C C55A A65U
The yeast fitness of the first is higher: 0.508 for the first, ≤ 0.5 for the second.

First: G10C U13A
Second: C4G A14U U59G
The yeast fitness of the first is higher: 0.549 for the first, ≤ 0.5 for the second.

Going from A42C A43U G56C C66U to A15U U35A A43U C46U, the yeast fitness rises from ≤ 0.5 to 0.695.

Compared with C4U C30U U54A, C4U U8C U47A is higher in yeast fitness: ≤ 0.5 for the first, 0.601 for the second.

Compared with U16A C24G C46U G50C C55U A57U C62G A70U, U16C C46U A69C is higher in yeast fitness: ≤ 0.5 for the first, 0.783 for the second.

Compared with A21U A42G C55U A70C, U35C U59A A70C is lower in yeast fitness: 0.603 for the first, ≤ 0.5 for the second.

Going from G12A U47G U53A C60A to A45C G52A A69C, the yeast fitness rises from ≤ 0.5 to 0.568.

First: A15C G17A G18A A36C C55U
Second: A20G C34A G58A
The yeast fitness of the first is lower: ≤ 0.5 for the first, 0.622 for the second.

First: U16C C60A C62U
Second: C33A C34G
The yeast fitness of the first is lower: 0.55 for the first, 0.755 for the second.

First: U7G C49U A65G
Second: C30G C61U G68A
The yeast fitness of the first is higher: 0.83 for the first, 0.541 for the second.

First: G6C C22A C31G C49G G68C
Second: U7A G10A A15U
The yeast fitness of the first is lower: ≤ 0.5 for the first, 0.568 for the second.

Going from U8C A42G G68A to U8C A69U, the yeast fitness rises from 0.63 to 0.933.

Compared with U2C A14U U47A C61G A70G, C5G C46U A57C is higher in yeast fitness: ≤ 0.5 for the first, 0.552 for the second.

First: G39C C55G C66U
Second: G6A C34G A37U C49G
The yeast fitness of the first is lower: ≤ 0.5 for the first, 0.532 for the second.

Compared with G12A C46U C62U, U8G C24U is lower in yeast fitness: 0.732 for the first, 0.626 for the second.

Compared with C4G C5G C29A C34U A42U G50C G68C A69G, C5U A14C C55A is lower in yeast fitness: 0.58 for the first, ≤ 0.5 for the second.

First: C24G C46U
Second: C4U G52C
The yeast fitness of the first is lower: 0.654 for the first, 0.726 for the second.

Compared with U2C C4A U28C G44C, G17A A37C A69C is higher in yeast fitness: 0.601 for the first, 0.648 for the second.

First: A20U U47G
Second: U13C U19C U26C C31A C61G
The yeast fitness of the first is higher: 0.611 for the first, ≤ 0.5 for the second.

Compared with U47C, U3C C31U C62U is lower in yeast fitness: 1 for the first, 0.804 for the second.

First: A21U C30U A36G G44A
Second: U28G A36G A45G A69U
The yeast fitness of the first is lower: ≤ 0.5 for the first, 0.825 for the second.

First: C4U G9C A20G A45G C61A G67A
Second: A20U
The yeast fitness of the first is lower: ≤ 0.5 for the first, 0.986 for the second.

Compared with A15G A40G, U2A G6C U7C A15U U35C G41A C60A A65U A69G is lower in yeast fitness: 0.758 for the first, ≤ 0.5 for the second.

Going from G25A A43C C60A to U26A C30G A37C U59A, the yeast fitness falls from 0.544 to ≤ 0.5.

First: G17A A21G C49U C60A G63A
Second: C24U U26C G63A A65G
The yeast fitness of the first is higher: 0.529 for the first, ≤ 0.5 for the second.

Compared with C5U A14G A65G, A20U A21G is higher in yeast fitness: 0.69 for the first, 0.947 for the second.

C31A G63C G67C and U32A A37C C66U cannot be ordered by yeast fitness: ≤ 0.5 for the first, ≤ 0.5 for the second.

Compared with C29U A42U A43U A57C A70G, A15G C60G C62U is lower in yeast fitness: 0.577 for the first, ≤ 0.5 for the second.

Compared with G6A C33G U47A U64G, A21C C27A C49G is lower in yeast fitness: 0.558 for the first, 0.54 for the second.

Going from C24U U47C C55G A70U to A20C A65C, the yeast fitness rises from 0.642 to 0.957.

First: A14G G52C C66G
Second: A15G A42C A45C G48A
The yeast fitness of the first is lower: 0.619 for the first, 0.63 for the second.

First: C29U U47A
Second: C22U G38A
The yeast fitness of the first is higher: 0.795 for the first, 0.748 for the second.

First: U13G A43G U53A
Second: G10C G51C
The yeast fitness of the first is higher: 0.57 for the first, 0.535 for the second.

First: C33U G68C
Second: U2C C4A G17A C60G
The yeast fitness of the first is higher: 0.686 for the first, ≤ 0.5 for the second.

C27U A40U U54C and C5G C30U G50C cannot be ordered by yeast fitness: ≤ 0.5 for the first, ≤ 0.5 for the second.

For C5U C11A A45G, the yeast fitness was 0.537.
